Consider nine compounds from ChEMBL document CHEMBL1130407, “Structure-based design of new constrained cyclic agonists of the cholecystokinin CCK-B receptor” (J Med Chem, 1997).

Non-standard residues stand in square brackets, D forms with d. Residues, ends and D or L forms follow the SMILES beside them. *: point of attachment. NMeNle = CCCC[C@H](NC)C(=O)O; Boc = CC(C)(C)OC(=O)*

Test [1] addresses T1, Cholecystokinin receptor type A (Cavia porcellus, UniProt Q63931).
T1 sequence (Q63931 whole entry): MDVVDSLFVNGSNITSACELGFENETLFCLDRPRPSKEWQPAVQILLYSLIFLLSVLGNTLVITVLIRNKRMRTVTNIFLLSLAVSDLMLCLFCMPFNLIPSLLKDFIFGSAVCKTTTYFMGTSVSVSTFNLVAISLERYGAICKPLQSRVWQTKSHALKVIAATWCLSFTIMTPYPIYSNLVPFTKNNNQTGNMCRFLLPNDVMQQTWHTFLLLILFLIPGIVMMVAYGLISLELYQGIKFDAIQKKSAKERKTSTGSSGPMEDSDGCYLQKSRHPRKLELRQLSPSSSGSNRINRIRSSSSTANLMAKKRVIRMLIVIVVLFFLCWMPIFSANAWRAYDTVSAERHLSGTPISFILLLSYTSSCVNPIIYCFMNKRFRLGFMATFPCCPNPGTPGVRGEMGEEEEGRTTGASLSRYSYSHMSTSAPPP
Kind of test: Inhibition of [3H]pCCK-8 binding to Cholecystokinin type A receptor of Guinea pig pancreatic membranes. The method, boiled down:
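Guinea pig pancreatic membranes (0.2 mg protein/tube) incubated with 0.1 nM [3H]pCCK8 and varying competitor for 120 min at 25 °C. Buffer: 10 mM Pipes-HCl pH 6.5, 30 mM MgCl2, 0.2 mg/mL bacitracin, 0.2 mg/mL soybean trypsin inhibitor. Filtration read-out; Ki by Cheng–Prusoff; three experiments in triplicate, mean ± SEM.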

In test [2] the target is T2, Gastrin/cholecystokinin type B receptor (Rattus norvegicus) (UniProt P30553).
T2 sequence (whole entry): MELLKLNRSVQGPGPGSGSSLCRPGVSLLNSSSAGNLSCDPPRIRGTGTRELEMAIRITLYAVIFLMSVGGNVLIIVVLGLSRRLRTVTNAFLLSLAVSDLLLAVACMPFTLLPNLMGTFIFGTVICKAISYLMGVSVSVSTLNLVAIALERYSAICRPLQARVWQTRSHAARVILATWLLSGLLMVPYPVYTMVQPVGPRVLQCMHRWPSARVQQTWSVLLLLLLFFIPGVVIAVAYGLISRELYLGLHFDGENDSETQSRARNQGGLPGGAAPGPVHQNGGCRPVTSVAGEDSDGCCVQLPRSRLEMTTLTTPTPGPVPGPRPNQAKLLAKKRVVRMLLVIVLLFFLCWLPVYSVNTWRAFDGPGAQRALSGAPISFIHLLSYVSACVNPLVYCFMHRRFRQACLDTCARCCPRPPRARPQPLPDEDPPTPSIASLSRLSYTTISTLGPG
Kind of test: Compound was tested for its ability to stimulate the CCK-B/gastrin receptor by measuring gastric acid output in the anesthetized perfused rat stomach. Format: functional, tissue-based. The method, boiled down:
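Male Sprague–Dawley rats (300 ± 25 g), fasted 18 h with water available, anesthetized with intramuscular urethane (0.6–0.7 mL of 25% solution per 100 g). Compounds in saline given iv by continuous infusion. Gastric secretion collected every 15 min and H+ titrated with 0.01 N NaOH to pH 7. Output expressed as % of baseline; ED50 estimated from dose-response curves.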

In test [3] the target is T3, Gastrin/cholecystokinin type B receptor (Rattus norvegicus, UniProt P30553).
T3 sequence (P30553 whole entry): T2 sequence (whole entry)
Kind of test: Effective concentration for the stimulation of Inositol Phosphate accumulation in CHO cells expressing wild-type Cholecystokinin type B receptor. The test is classed as functional, cell-based.

Test [4] addresses T3, Gastrin/cholecystokinin type B receptor. Kind of test: Affinity to inhibit [3H]pCCK-8 specific binding on rat brain Cholecystokinin type B receptor expressed in CHO cells. The test is classed as cell-based.

For orientation: Ki means a dissociation constant, usually derived from enzyme kinetics or from competition with a known ligand. Low readings indicate tighter binding, high ones weaker binding. In test [1], `C[C@]1(Cc2c[nH]c3ccccc23)NC(=O)CCCCCCC[C@H](C(=O)N[C@@H](CC(=O)O)C(=O)N[C@@H](Cc2ccccc2)C(N)=O)NC1=O` yielded a Ki of 2210 nM. In test [2], the ED50 stood at 7.6 nM/h/kg.
`C[C@]1(Cc2c[nH]c3ccccc23)NC(=O)CC(=O)NCCCC[C@@H](C(=O)N[C@@H](CC(=O)O)C(=O)N[C@@H](Cc2ccccc2)C(N)=O)NC1=O` had a Ki in test [1] of 2290 nM. In other words, the single-digit micromolar range.
For `C[C@]1(Cc2c[nH]c3ccccc23)NC(=O)CCCCSSCC[C@H](C(=O)N[C@@H](CC(=O)O)C(=O)N[C@@H](Cc2ccccc2)C(N)=O)NC1=O`, the ED50 in test [2] turned out to be 52 nM/h/kg.
As a reminder, the EC50 is the midpoint of the concentration-response curve. In test [3] (cho), `C[C@]1(Cc2c[nH]c3ccccc23)NC(=O)CCCCSSCC[C@@H](C(=O)N[C@@H](CC(=O)O)C(=O)N[C@@H](Cc2ccccc2)C(N)=O)NC1=O` had an EC50 of 7 nM. The inhibition constant Ki in test [1] came out at 271 nM; in test [4] (cho) it was 80 nM.
As to `C[C@]1(Cc2c[nH]c3ccccc23)NC(=O)CCCCCC[C@@H](C(=O)N[C@@H](CC(=O)O)C(=O)N[C@@H](Cc2ccccc2)C(N)=O)NC1=O`, the Ki in test [1] is 2880 nM; in test [4] (cho), 142 nM.
In test [3], `CCCC[C@@H](C(=O)N[C@@H](CC(=O)O)C(=O)N[C@@H](Cc1ccccc1)C(N)=O)N(C)C(=O)[C@H](Cc1c[nH]c2ccccc12)NC(=O)OC(C)(C)C` (Boc-W[NMeNle]DF-NH2) came in with an EC50 of 1.5 nM. In addition, the Ki in test [1] was > 5000 nM; in test [4], 8.7 nM.
For the compound `C[C@]1(Cc2c[nH]c3ccccc23)NC(=O)CCCCCCC[C@@H](C(=O)N[C@@H](CC(=O)O)C(=O)N[C@@H](Cc2ccccc2)C(N)=O)NC1=O`, in test [1], the Ki is > 10000 nM.
Consider `C[C@]1(Cc2c[nH]c3ccccc23)NC(=O)CCCCCCCC[C@@H](C(=O)N[C@@H](CC(=O)O)C(=O)N[C@@H](Cc2ccccc2)C(N)=O)NC1=O`, for which, in test [3] (cho), the EC50 is 4 nM. Also, the results for the Ki in test [1] and in test [4] (cho) were 2470 nM and 23 nM, respectively.
In turn, `CSCC[C@H](NC(=O)[C@@H](N)Cc1c[nH]c2ccccc12)C(=O)N[C@@H](CC(=O)O)C(=O)N[C@@H](Cc1ccccc1)C(N)=O` [TETRAGASTRIN] showed a Ki in test [1] of 36100 nM.
